These results are taken from ChEMBL document CHEMBL3351295, “Rational design, synthesis and evaluation of chromone-indole and chromone-pyrazole based conjugates: identification of a lead for anti-inflammatory drug” (Eur J Med Chem, 2014).

The source made the active and inactive calls. The calls are words filed in the database; no cut-off is given here.

For test [1], the target named is T1, Prostaglandin G/H synthase 1 (Ovis aries) (UniProt P05979).
T1 sequence (whole entry): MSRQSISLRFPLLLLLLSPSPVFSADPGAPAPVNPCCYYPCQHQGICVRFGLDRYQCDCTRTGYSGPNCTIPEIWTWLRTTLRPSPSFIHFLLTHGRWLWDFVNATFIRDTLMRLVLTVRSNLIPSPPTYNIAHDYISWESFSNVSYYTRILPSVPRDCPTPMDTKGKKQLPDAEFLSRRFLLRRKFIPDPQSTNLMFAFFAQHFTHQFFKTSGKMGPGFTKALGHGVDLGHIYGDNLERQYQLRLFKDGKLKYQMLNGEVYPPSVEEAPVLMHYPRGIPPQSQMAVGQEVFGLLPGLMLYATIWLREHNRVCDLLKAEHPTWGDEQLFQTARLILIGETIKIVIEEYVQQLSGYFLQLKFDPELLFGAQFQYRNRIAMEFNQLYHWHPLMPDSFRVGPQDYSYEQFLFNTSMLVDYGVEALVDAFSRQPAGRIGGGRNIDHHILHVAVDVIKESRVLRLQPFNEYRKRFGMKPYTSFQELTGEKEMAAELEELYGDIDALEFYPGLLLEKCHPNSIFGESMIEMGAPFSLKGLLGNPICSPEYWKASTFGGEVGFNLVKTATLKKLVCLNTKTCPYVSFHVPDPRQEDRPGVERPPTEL
As to the kind of experiment: Inhibition of ovine COX-1 assessed as decrease in prostaglandin production using arachidonic acid as substrate at 10 uM incubated with enzyme for 10 mins prior to substrate challenge by enzyme immunoassay. The essentials: (§1)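 Ovine COX-1 EIA kit run in triplicate. Compounds were at 10^-5 to 10^-8 M. Enzyme and compound were incubated 10 min at 37 °C, then arachidonic acid was added for 2 min. The reaction was stopped with 1 M HCl and reduced with stannous chloride. Prostaglandins were quantified by AChE-tracer competitive EIA (18 h at room temperature, Ellman's reagent, read at 420 nm) against a 100% activity control.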

In test [2] the target is T1, Prostaglandin G/H synthase 1 (Ovis aries). The test can be described thus: Inhibition of ovine COX-1 assessed as decrease in prostaglandin production using arachidonic acid as substrate at 1 uM incubated with enzyme for 10 mins prior to substrate challenge by enzyme immunoassay. The essentials: as §1
Test [3] has the same target. As to the kind of experiment: Inhibition of ovine COX-1 assessed as decrease in prostaglandin production using arachidonic acid as substrate at 0.1 uM incubated with enzyme for 10 mins prior to substrate challenge by enzyme immunoassay. Summed up:
as §1

Test [4] addresses T2, Prostaglandin G/H synthase 1 (Ovis aries, UniProt P05979).
T2 sequence (P05979 whole entry): T1 sequence (whole entry)
As to the kind of experiment: Inhibition of ovine COX-1 assessed as decrease in prostaglandin production using arachidonic acid as substrate incubated with enzyme for 10 mins prior to substrate challenge by enzyme immunoassay. The essentials:
as §1

The test system of test [5] is Solanum tuberosum. As to the kind of experiment: Inhibition of potato 5-LOX assessed as decrease in leukotriene production using arachidonic acid as substrate at 1 uM by enzyme immunoassay.
The test system of test [6] is Solanum tuberosum. As to the kind of experiment: Inhibition of potato 5-LOX assessed as decrease in leukotriene production using arachidonic acid as substrate at 0.1 uM by enzyme immunoassay. Summed up:
(§2)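 Potato 5-LOX assay in buffer with DMSO solvent control. Compounds were tested at final well concentrations of 10^-5 to 10^-8 M in duplicate. Reaction was started with arachidonic acid and the plate shaken 5 min. Chromogen was added to stop the reaction, followed by 30 min incubation and reading at 500 nm. Activity was compared with 100% initial-activity wells.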

Test [7] can be described thus: Inhibition of potato 5-LOX assessed as decrease in leukotriene production using arachidonic acid as substrate by enzyme immunoassay. More on the design: species or system Solanum tuberosum. Summed up: as §2
For test [8], the system named is Solanum tuberosum. The test can be described thus: Inhibition of potato 5-LOX assessed as decrease in leukotriene production using arachidonic acid as substrate at 10 nM by enzyme immunoassay.
For test [9], the system named is Solanum tuberosum. As to the kind of experiment: Inhibition of potato 5-LOX assessed as decrease in leukotriene production using arachidonic acid as substrate at 10 uM by enzyme immunoassay. The essentials:
as §2

The subject of test [10] is Mus musculus. The test can be described thus: Analgesic activity in Swiss albino mouse assessed as decrease in capsaicin-induced paw lickings at 5 mg/kg, ip administered 30 mins before capsaicin injection. As to conditions: route intraperitoneal. The test is classed as functional. Summed up:
(§3)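 Capsaicin […] was injected into the plantar surface of the right hind paw. Swiss albino mice (25–35 g, either sex, groups of 6) were pretreated i.p. 30 min beforehand; saline 0.5 mL was the control. Time spent licking and twitching was recorded over 10 min. Results are mean ± SEM (n = 6), analysed by one-way ANOVA with Tukey's test.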

Test [11] deals with Mus musculus. As to the kind of experiment: Analgesic activity in Swiss albino mouse assessed as decrease in capsaicin-induced paw lickings at 10 mg/kg, ip administered 30 mins before capsaicin injection. The test is classed as functional, organism-based. Set-up: dose 10 mg/kg. The essentials:
as §3

In test [12] the target is Prostaglandin G/H synthase 1 (Homo sapiens) (UniProt P23219). The test can be described thus: Binding affinity to COX-1 (unknown origin) at 0.35 mM after 30 mins by [13C] NMR spectroscopy. Particulars: in the assay text read “[1H] NMR” for “[13C] NMR”. Summed up:
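Compound was 0.35 mM in DMSO-d6, with 12 (0.08 mM) COX-1 or COX-2 added. Samples were incubated at 37 °C and 1H NMR spectra were recorded every 30 min. D2O exchange was used to assign NH signals.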

Test [13] shares this target.
In test [14] the target is T3, Prostaglandin G/H synthase 2 (Homo sapiens) (UniProt P35354).
T3 sequence (whole entry): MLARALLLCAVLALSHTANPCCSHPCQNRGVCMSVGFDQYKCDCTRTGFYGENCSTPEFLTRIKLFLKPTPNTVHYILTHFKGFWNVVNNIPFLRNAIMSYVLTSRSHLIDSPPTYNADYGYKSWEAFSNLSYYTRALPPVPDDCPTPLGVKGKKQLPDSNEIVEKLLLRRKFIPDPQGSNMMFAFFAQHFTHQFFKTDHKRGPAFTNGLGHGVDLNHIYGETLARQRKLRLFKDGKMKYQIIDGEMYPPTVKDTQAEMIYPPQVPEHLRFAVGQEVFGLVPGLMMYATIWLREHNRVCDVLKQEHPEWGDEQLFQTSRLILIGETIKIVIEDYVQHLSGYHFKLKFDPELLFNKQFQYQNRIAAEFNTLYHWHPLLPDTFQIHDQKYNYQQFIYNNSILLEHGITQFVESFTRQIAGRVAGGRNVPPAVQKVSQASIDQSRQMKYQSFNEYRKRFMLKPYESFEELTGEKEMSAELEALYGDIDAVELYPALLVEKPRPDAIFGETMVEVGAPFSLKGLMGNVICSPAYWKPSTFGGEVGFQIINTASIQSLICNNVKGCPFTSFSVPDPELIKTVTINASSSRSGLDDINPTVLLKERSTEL

In test [15] the test system is Mus musculus. As to the kind of experiment: Analgesic activity in Swiss albino mouse assessed as decrease in capsaicin-induced paw lickings at 25 mg/kg, ip administered 30 mins before capsaicin injection. In kind it is functional. As to conditions: route intraperitoneal. The essentials: as §3

Chain of Prostaglandin G/H synthase 1 (Homo sapiens) (P23219 whole entry): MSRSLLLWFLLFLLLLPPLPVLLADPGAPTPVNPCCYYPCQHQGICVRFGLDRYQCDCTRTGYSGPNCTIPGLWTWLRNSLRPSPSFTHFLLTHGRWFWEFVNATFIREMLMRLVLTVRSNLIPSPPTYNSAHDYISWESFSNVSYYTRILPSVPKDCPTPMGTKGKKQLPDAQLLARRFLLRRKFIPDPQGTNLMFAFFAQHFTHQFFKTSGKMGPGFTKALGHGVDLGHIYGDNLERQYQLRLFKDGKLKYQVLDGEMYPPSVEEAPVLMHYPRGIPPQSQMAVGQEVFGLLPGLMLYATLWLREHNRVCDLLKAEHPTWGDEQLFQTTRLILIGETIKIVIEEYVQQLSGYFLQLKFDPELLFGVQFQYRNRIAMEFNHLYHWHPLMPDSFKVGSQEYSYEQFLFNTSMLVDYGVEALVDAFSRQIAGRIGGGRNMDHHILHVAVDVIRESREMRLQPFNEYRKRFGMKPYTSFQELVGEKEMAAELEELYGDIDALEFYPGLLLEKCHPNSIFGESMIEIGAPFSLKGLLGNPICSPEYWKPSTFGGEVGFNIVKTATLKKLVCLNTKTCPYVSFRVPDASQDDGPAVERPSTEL

As to `CC1=NN(c2cccc(Cl)c2)C(=O)/C1=C/c1coc2c([N+](=O)[O-])cc(F)cc2c1=O`, the inhibition in [1] came out at 27.9%; in test [2], 18%; in test [3], 15%; in [5] it was 46.5%; in [6], 22.4%; in test [8], 8.62%. Besides, the IC50 in test [4] is above 10000 nM; in [7], 7400 nM.
With `O=C1Nc2ccccc2/C1=C/c1coc2ccccc2c1=O`, the inhibition in test [1] was found to be 51.6%; in [2], 43%; in [3], 35%; in test [9], 74.1%; in test [6] it was 22.4%. Moreover, the concentration for half-maximal inhibition (IC50) in test [4] was determined as 1350 nM. In addition, in test [10], the inhibition in vivo at 5 mg/kg worked out at 76%. In test [11], the inhibition entry was “Active”. The outcome in [12] was Active. For the same compound, the Ka in test [13] was determined as 0.29 ×10⁴ /M; in test [14], 0.75 ×10⁴ /M.
In the case of `CC(C)c1ccc2occ(/C=C3/C(=O)N(c4c(Cl)cccc4Cl)c4ccccc43)c(=O)c2c1`, the inhibition was 64.6% in test [1]; 56% in test [2]; 47% in test [3]; 81% in test [5]; 44.8% in [6]; 30.1% in test [8]. Further, the half-inhibitory concentration (IC50) in [4] is 650 nM; in test [7], 20 nM.
For `O=C1/C(=C/c2coc3ccc(Br)cc3c2=O)c2ccccc2N1c1c(Cl)cccc1Cl`, the inhibition is 80.3% in [1]; 60% in [2]; 44.4% in test [3]; 50% in [9]; 37% in [6]; 25% in [8]. Besides, the concentration for half-maximal inhibition (IC50) in [4] came to 630 nM; in [7], 10000 nM.
`CC(=O)Oc1ccccc1C(=O)O`: the Ka in [13] came to 0.93 ×10⁴ /M; in test [14], 0.22 ×10⁴ /M.
For `O=C1/C(=C/c2coc3ccccc3c2=O)c2ccccc2N1c1c(Cl)cccc1Cl`, the inhibition in [1] amounted to 80.3%; in [2], 75%; in [3], 63%; in test [9], 8.62%; in [5], 15.5%; in [6] it was 20%. Moreover, in test [4], the half-inhibitory concentration (IC50) stood at 4.7 nM.
On to `O=C1Nc2ccccc2/C1=C/c1coc2ccc(Br)cc2c1=O`, for which the inhibition in [1] was 40.5%; in test [2], 30.4%; in test [3], 20%; in test [5], 77.6%. For the same compound, the IC50 in [4] worked out at 6750 nM.
Regarding `O=C(O)Cc1ccccc1Nc1c(Cl)cccc1Cl` [DICLOFENAC], the inhibition in vivo at 25 mg/kg in test [15] was found to be 68%.
As to `CCCCC/C=C\C/C=C\C/C=C\C/C=C\CCCC(=O)O`, the Ka was determined as 0.39 ×10⁴ /M in [13] and 0.18 ×10⁴ /M in test [14].
